# Data from BindingDB's records for doi:10.1021/np970237h (University of Antwerp, 1998).
# Biological target: Xanthine dehydrogenase/oxidase (Homo sapiens, UniProt P47989)
# Experiment: Inhibition of xanthine oxidase assessed as decrease in uric acid production by spectrophotometry
# Summary of the method: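 Flavonoid at various concentrations with 50 µM xanthine, 0.2 mM hydroxylamine and 0.1 mM EDTA. Stopped with HCl, then uric acid read as absorbance at 290 nm against an enzyme-free blank. IC50 by linear regression.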
# Chain of Xanthine dehydrogenase/oxidase (P47989 whole entry): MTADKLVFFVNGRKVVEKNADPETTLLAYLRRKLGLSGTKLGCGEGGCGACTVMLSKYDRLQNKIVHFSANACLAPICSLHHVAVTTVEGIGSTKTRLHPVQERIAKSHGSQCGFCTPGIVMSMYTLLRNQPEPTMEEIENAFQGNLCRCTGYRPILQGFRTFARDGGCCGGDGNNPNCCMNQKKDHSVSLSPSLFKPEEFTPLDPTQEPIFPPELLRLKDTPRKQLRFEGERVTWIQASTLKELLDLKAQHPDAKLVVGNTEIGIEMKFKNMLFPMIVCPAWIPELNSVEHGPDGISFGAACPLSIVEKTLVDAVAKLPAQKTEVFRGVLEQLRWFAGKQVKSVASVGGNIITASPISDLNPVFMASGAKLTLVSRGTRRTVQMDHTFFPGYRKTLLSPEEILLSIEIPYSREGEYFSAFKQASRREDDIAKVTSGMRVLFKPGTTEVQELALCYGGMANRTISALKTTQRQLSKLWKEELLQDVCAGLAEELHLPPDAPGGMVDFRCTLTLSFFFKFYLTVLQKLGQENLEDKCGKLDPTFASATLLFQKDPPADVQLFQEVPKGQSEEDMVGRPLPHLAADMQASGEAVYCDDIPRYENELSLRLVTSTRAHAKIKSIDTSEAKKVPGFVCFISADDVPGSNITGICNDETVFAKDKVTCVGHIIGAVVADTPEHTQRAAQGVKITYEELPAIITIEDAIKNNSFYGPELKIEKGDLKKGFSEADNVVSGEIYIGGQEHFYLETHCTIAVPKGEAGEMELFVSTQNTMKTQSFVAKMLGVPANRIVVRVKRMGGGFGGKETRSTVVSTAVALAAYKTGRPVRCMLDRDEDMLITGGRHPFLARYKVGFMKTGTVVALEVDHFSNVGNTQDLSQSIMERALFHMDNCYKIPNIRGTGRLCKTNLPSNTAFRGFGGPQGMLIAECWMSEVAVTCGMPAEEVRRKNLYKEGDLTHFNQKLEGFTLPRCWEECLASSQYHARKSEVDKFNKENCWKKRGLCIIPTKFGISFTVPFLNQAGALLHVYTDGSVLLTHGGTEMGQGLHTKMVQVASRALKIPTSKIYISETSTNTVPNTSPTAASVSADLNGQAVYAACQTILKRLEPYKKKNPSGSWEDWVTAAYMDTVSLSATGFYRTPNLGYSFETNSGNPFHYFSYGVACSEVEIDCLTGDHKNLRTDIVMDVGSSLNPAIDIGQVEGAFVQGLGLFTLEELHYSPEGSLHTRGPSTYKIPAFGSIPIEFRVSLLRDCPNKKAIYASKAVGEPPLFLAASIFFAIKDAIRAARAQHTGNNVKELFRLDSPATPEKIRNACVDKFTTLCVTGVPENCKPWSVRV
row,SMILES,IC50 [µM]
1,O=C(C=Cc1ccc(O)cc1)OC[C@H]1O[C@@H](Oc2c(-c3ccc(O)cc3)oc3cc(O)cc(=O)c-3c2O)[C@H](O)[C@@H](O)[C@@H]1O [kaempferol-3-beta-D-(6-O-trans-p-coumaroyl)glucopyranoside],> 100
2,C[C@@H]1O[C@@H](Oc2c(-c3ccc(O)c(O)c3)oc3cc(O)cc(=O)c-3c2O)[C@H](O)[C@H](O)[C@H]1O,> 100
